Source: ChEMBL document CHEMBL4145692, “Discovery of a Locally and Orally Active CXCL12 Neutraligand (LIT-927) with Anti-inflammatory Effect in a Murine Model of Allergic Airway Hypereosinophilia” (J Med Chem, 2018)
Values after ≈ are worked out from the molar mass of the structure shown. Values belong to the compound of their own block, whether it stands above or below them. Active and inactive are the calls of the source. The calls are words filed in the database; no cut-off is given here.

Key:
Mus musculus [1] = assay: Toxicity in Balb/c mouse model of hypereosinophilia assessed as prostration at 350 umol/kg, ip dosed daily 2 hrs before allergen challenge for 10 days and measured 24 hrs after last dose; type: organism-based; conditions: in vivo
Outline: (§1)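 Mice given 10 daily administrations at 350 μmol/kg. Monitored for weight loss and for signs of toxicity, including prostration and bristly hair.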

Mus musculus [2] = assay: Toxicity in Balb/c mouse model of hypereosinophilia assessed as induction of heart lesions at 350 umol/kg, ip dosed daily 2 hrs before allergen challenge for […] and measured 24 hrs after last dose by Gomori's trichrome staining based histological analysis; type: organism-based; conditions: in vivo
[3] = target: T1, Stromal cell-derived factor 1 (Homo sapiens, UniProt P48061); assay: Binding affinity to Texas Red-labelled CXCL12 (unknown origin) assessed as inhibition of CXCL12-Texas Red binding to EGFP-labeled human CXCR4 expressed in HEK293 cell membranes pre-incubated for 1 hr by FRET-based binding assay; conditions: hek293
T1 sequence (P48061 whole entry): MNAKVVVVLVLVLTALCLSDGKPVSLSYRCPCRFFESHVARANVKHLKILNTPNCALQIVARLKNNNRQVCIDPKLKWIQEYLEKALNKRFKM
Outline: (§2)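 HEK-293 cells stably expressing human EGFP-CXCR4, 10⁶ cells/ml in HEPES buffer pH 7.4 with 0.1% BSA, 21 °C. CXCL12-Texas Red (100 nM) was preincubated 1 h at room temperature with compound or DMSO, then added at t=150 s. FRET read as loss of EGFP emission at 510 nm (excitation 470 nm) up to equilibrium. Ki from dose-response curves.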

Mus musculus [4] = assay: Toxicity in Balb/c mouse model of hypereosinophilia assessed as reduction in body weight at 350 umol/kg, ip dosed daily 2 hrs before allergen challenge for 10 days and measured 24 hrs after last dose; type: organism-based; conditions: in vivo; outline: as §1
Mus musculus [5] = assay: Inhibition of lymphocytes infiltration in Balb/c mouse model of 8 day model of allergic eosinophilic airway inflammation at 300 nmol/kg dosed intranasally 2 hrs before ovalbumin challenge by hemocytometry; type: functional, organism-based
Outline: (§3)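 OVA/alum-sensitized Balb/c mice challenged intranasally with OVA on days 5–7. Compounds at 300 nmol/kg in 10% PBS/Cdx given intranasally 2 h before each challenge. BAL 24 h after the last challenge; eosinophils, neutrophils and lymphocytes counted by hemocytometer and differential cytospin; n=6/group.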

Mus musculus [6] = assay: Anti-inflammatory activity in Balb/c mouse model of hypereosinophilia assessed as inhibition of eosinophil infiltration at 350 umol/kg, ip dosed 2 hrs before allergen challenge; type: functional
Outline: (§4)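 Balb/c mice sensitized with OVA/alum i.p. and challenged intranasally with OVA on 3 consecutive days. Compounds given i.p. 2 h before each challenge: neutraligands 350 μmol/kg in PBS/CMC 1%, AMD3100 12.6 μmol/kg, dexamethasone 2.5 μmol/kg. BAL 24 h after the last challenge; absolute eosinophil counts; mean ± SEM, n=6/group.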

Mus musculus [7] = assay: Toxicity in Balb/c mouse model of hypereosinophilia assessed as induction of kidney lesions at 350 umol/kg, ip dosed daily 2 hrs before allergen challenge for […] and measured 24 hrs after last dose by Gomori's trichrome staining based histological analysis; type: organism-based; conditions: in vivo
[8] = Thermodynamic solubility in pH 7.4 PBS buffer incubated for 24 hrs at 22 degC by HPLC method; type: physicochemical; conditions: read-out: Therm_solubility
Outline: (§5)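 Powder dissolved to saturation in pH 7.4 PBS (100 mM sodium phosphate, 150 mM NaCl), or in PBS with 10% Cdx, and shaken 24 h. After centrifugation, supernatant quantified by HPLC against a per-compound calibration line prepared from the DMSO stock.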

Mus musculus [9] = assay: Inhibition of macrophages infiltration in Balb/c mouse model of 8 day model of allergic eosinophilic airway inflammation at 300 nmol/kg dosed intranasally 2 hrs before ovalbumin challenge by hemocytometry; type: functional, organism-based
Mus musculus [10] = assay: Toxicity in Balb/c mouse model of hypereosinophilia assessed as reduction in spleen weight at 350 umol/kg, ip dosed daily 2 hrs before allergen challenge for 3 days and measured 24 hrs after last dose; type: organism-based; design: scale not given: the % may be the effect or the level left; conditions: in vivo
Outline: (§6)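 Same OVA model with i.p. dosing 2 h before each of the three challenges: neutraligands 350 μmol/kg in PBS/CMC 1%, AMD3100 12.6 μmol/kg, dexamethasone 2.5 μmol/kg. Body and spleen weight loss recorded 24 h after three daily administrations; n=6/group.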

Mus musculus [11] = assay: Toxicity in Balb/c mouse model of hypereosinophilia assessed as induction of liver lesions at 350 umol/kg, ip dosed daily 2 hrs before allergen challenge for […] and measured 24 hrs after last dose by Gomori's trichrome staining based histological analysis; type: organism-based; conditions: in vivo
[12] = Kinetic solubility in pH 7.4 HEPES-BSA buffer at 5 uM incubated for 24 hrs at 20 degC by HPLC method; type: physicochemical; conditions: read-out: Kinetic_solubility
Outline: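 Compound added from 10 mM DMSO stock to 5 μM in pH 7.4 HEPES-BSA buffer (1 g/L BSA), shaken 24 h at 20 °C. After centrifugation, supernatant concentration measured by HPLC against 5 and 10 μM standards.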

[13] = Solubility in PBS buffer; type: physicochemical; outline: as §5
Mus musculus [14] = assay: Inhibition of eosinophil infiltration in Balb/c mouse model of 8 day model of allergic eosinophilic airway inflammation at 300 nmol/kg dosed intranasally 2 hrs before ovalbumin challenge by hemocytometry; type: functional; conditions: inhaled or nasal; outline: as §3
[15] = Chemical stability in pH 7.4 PBS buffer assessed as parent compound remaining at 10 uM incubated for 24 hrs by RP-HPLC method; type: physicochemical; conditions: read-out: Stability
Outline: (§7)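 Compound diluted from DMSO stock to 10 μM final (1% DMSO) in PBS pH 7.4, or in PBS with 10% w/w (2-hydroxypropyl)-β-cyclodextrin. Sampled at t0, 2, 4, 6 and 24 h and injected directly onto RP-HPLC. Percent remaining relative to t0 from peak area.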

Mus musculus [16] = assay: Inhibition of eosinophil infiltration in Balb/c mouse model of 8 day model of allergic eosinophilic airway inflammation dosed intranasally 2 hrs before ovalbumin challenge by hemocytometry; type: functional, organism-based
Outline: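 Same intranasal OVA model with dose-response treatment in PBS/Cdx 10% given 2 h before each challenge. Percent inhibition of BAL eosinophil recruitment; mean ± SEM, n=6/group.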

[17] = Thermodynamic solubility in pH 7.4 PBS/Cdx buffer incubated for 24 hrs at 22 degC by HPLC method; type: physicochemical; conditions: read-out: Therm_solubility; outline: as §5
[18] = Chemical stability in pH 7.4 PBS/Cdx buffer assessed as parent compound remaining at 10 uM incubated for 24 hrs by RP-HPLC method; type: physicochemical; conditions: read-out: Stability; outline: as §7
Mus musculus [19] = assay: Toxicity in Balb/c mouse model of hypereosinophilia assessed as induction of bristly hair at 350 umol/kg, ip dosed daily 2 hrs before allergen challenge for 10 days and measured 24 hrs after last dose; type: organism-based; conditions: in vivo; outline: as §1
Mus musculus [20] = assay: Toxicity in Balb/c mouse model of hypereosinophilia assessed as reduction in spleen weight at 12.6 umol/kg, ip dosed daily 2 hrs before allergen challenge for 3 days and measured 24 hrs after last dose; type: organism-based; design: scale not given: the % may be the effect or the level left; conditions: in vivo; outline: as §6
Mus musculus [21] = assay: Toxicity in Balb/c mouse model of hypereosinophilia assessed as reduction in body weight at 12.6 umol/kg, ip dosed daily 2 hrs before allergen challenge for 3 days and measured 24 hrs after last dose; type: organism-based; design: scale not given: the % may be the effect or the level left; conditions: in vivo; outline: as §6
Mus musculus [22] = assay: Toxicity in Balb/c mouse model of hypereosinophilia assessed as reduction in body weight at 350 umol/kg, ip dosed daily 2 hrs before allergen challenge for 3 days and measured 24 hrs after last dose; type: organism-based; design: scale not given: the % may be the effect or the level left; conditions: in vivo; outline: as §6
Mus musculus [23] = assay: Toxicity in Balb/c mouse model of hypereosinophilia assessed as toxic signs at 350 umol/kg, ip dosed daily 2 hrs before allergen challenge for 10 days and measured 24 hrs after last dose; type: organism-based; conditions: in vivo; outline: as §1
Mus musculus [24] = assay: Toxicity in Balb/c mouse model of hypereosinophilia assessed as induction of spleen lesions at 350 umol/kg, ip dosed daily 2 hrs before allergen challenge for […] and measured 24 hrs after last dose by Gomori's trichrome staining based histological analysis; type: organism-based; conditions: in vivo
[25] = target: T1, Stromal cell-derived factor 1; assay: Binding affinity to Texas Red-labelled CXCL12 (unknown origin) assessed as inhibition of CXCL12-Texas Red binding to EGFP-labeled human CXCR4 expressed in HEK293 cell membranes at 3 uM pre-incubated for 1 hr by FRET-based binding assay; outline: as §2
Mus musculus [26] = organism: Mus musculus; assay: animal or person; conditions: Balb/c, ip, read-out: INH
[27] = target: T1, Stromal cell-derived factor 1; assay: Binding affinity to CXCL12 (unknown origin) assessed as changes in tryptophan fluorescence intensity
Outline: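 Intrinsic Trp fluorescence of CXCL12 (2 μM in Hepes buffer), excitation 285 nm, emission 340 nm, titrated with increasing compound. Kd obtained by fitting a 1:1 binding quadratic model with chemokine fixed at 2 μM. Mean ± SD of three independent experiments.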

[28] = target: T1, Stromal cell-derived factor 1; assay: Binding affinity to Texas Red-labelled CXCL12 (unknown origin) assessed as inhibition of CXCL12-Texas Red binding to EGFP-labeled human CXCR4 expressed in HEK293 cell membranes at 300 uM pre-incubated for 1 hr by FRET-based binding assay; outline: as §2
[29] = target: T1, Stromal cell-derived factor 1; assay: Binding affinity to Texas Red-labelled CXCL12 (unknown origin) assessed as inhibition of CXCL12-Texas Red binding to EGFP-labeled human CXCR4 expressed in HEK293 cell membranes at 1 uM pre-incubated for 1 hr by FRET-based binding assay; outline: as §2
Mus musculus [30] = assay: Toxicity in Balb/c mouse model of hypereosinophilia assessed as reduction in body weight at 2.5 umol/kg, ip dosed daily 2 hrs before allergen challenge for 3 days and measured 24 hrs after last dose; type: organism-based; design: scale not given: the % may be the effect or the level left; conditions: in vivo; outline: as §6
Mus musculus [31] = assay: Toxicity in Balb/c mouse model of hypereosinophilia assessed as reduction in spleen weight at 2.5 umol/kg, ip dosed daily 2 hrs before allergen challenge for 3 days and measured 24 hrs after last dose; type: organism-based; design: scale not given: the % may be the effect or the level left; conditions: in vivo; outline: as §6
Mus musculus [32] = assay: Anti-inflammatory activity in Balb/c mouse model of hypereosinophilia assessed as inhibition of eosinophil infiltration at 2.5 umol/kg, ip dosed 2 hrs before allergen challenge; type: functional; outline: as §4
[33] = target: T1, Stromal cell-derived factor 1; assay: Binding affinity to Texas Red-labelled CXCL12 (unknown origin) assessed as inhibition of CXCL12-Texas Red binding to EGFP-labeled human CXCR4 expressed in HEK293 cell membranes at 0.3 uM pre-incubated for 1 hr by FRET-based binding assay; outline: as §2

Ki [3]: 53 nM | solubility thermodynamic at 24 h [8]: 9 µM (≈ 2.6 µg/mL) | solubility kinetic at 24 h, 5 µM [12]: > 5 µM | solubility [13]: 9 µM (≈ 2.6 µg/mL) | remaining at 24 h, 10 µM [15]: 100% | IC50 (Mus musculus [16]): > 500 nmol/kg | solubility thermodynamic at 24 h [17]: > 300 µM | remaining at 24 h, 10 µM [18]: 100%
SMILES: COc1cc(/C=C/C(=O)c2ccc(Cl)cc2)ccc1O
Activity (Mus musculus [1]): Non-Toxic | Activity (Mus musculus [2]): Non-Toxic | Activity (Mus musculus [4]): Non-Toxic | inhibition (Mus musculus [5]): inactive | inhibition in vivo at 350 µmol/kg (Mus musculus [6]): 54% | Activity (Mus musculus [7]): Non-Toxic | inhibition (Mus musculus [9]): inactive | Activity (Mus musculus [10]): 0% | Activity (Mus musculus [11]): Non-Toxic | inhibition in vivo at 0.3 µmol/kg (Mus musculus [14]): 47% | Activity (Mus musculus [19]): Non-Toxic | Activity (Mus musculus [20]): Non-Toxic | Activity (Mus musculus [21]): Non-Toxic | Activity (Mus musculus [22]): 0% | Activity (Mus musculus [23]): Non-Toxic | Activity (Mus musculus [24]): Non-Toxic

solubility kinetic at 24 h, 5 µM [12]: 2.31 µM (≈ 0.662 µg/mL) | inhibition [25]: 25%
SMILES: O=C(/C=C/c1ccc2c(c1)OCO2)c1ccc(Cl)cc1

SMILES: c1cc(CN2CCCNCCNCCCNCC2)ccc1CN1CCCNCCNCCCNCC1 [PLERIXAFOR]
inhibition in vivo at 12.6 µmol/kg (Mus musculus [26]): 33% | Activity (Mus musculus [20]): 9.8% | Activity (Mus musculus [21]): 7.8%

Activity [27]: inactive | inhibition [28]: < 5%
SMILES: O=c1nc(-c2ccc(Cl)cc2)cc(-c2ccc(O)cc2)[nH]1
inhibition (Mus musculus [5]): inactive

solubility kinetic at 24 h, 5 µM [12]: 1.17 µM (≈ 0.284 µg/mL) | inhibition [29]: 18%
SMILES: O=C(/C=C/c1ccccc1)c1ccc(Cl)cc1

SMILES: C[C@@H]1C[C@H]2[C@@H]3CCC4=CC(=O)C=C[C@]4(C)[C@@]3(F)[C@@H](O)C[C@]2(C)[C@@]1(O)C(=O)CO [DEXAMETHASONE]
Activity (Mus musculus [30]): 10.1% | Activity (Mus musculus [31]): 43% | inhibition in vivo at 2.5 µmol/kg (Mus musculus [32]): 59%

inhibition [33]: 20% | solubility kinetic at 24 h, 5 µM [12]: 0.53 µM (≈ 0.206 µg/mL)
SMILES: COc1cc(-c2cc(-c3ccc(Cl)cc3)nc(-c3ccccc3)n2)ccc1O
